# Bioassay records deposited in PubChem BioAssay by The Scripps Research Institute Molecular Screening Center.
# 5HT1a antag – human 5-HT1a receptor antagonists, primary screen, cell-based, CHO, Ga15 NFAT-bla reporter; AID 612, 2007; inhibition, % at 10 µM; CHO 5-HT1a Ga15 NFAT-bla reporter, antagonist mode; hit rate 0.68% among 62,000; 5-hydroxytryptamine receptor 1A (Homo sapiens), P08908;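 active = inhibition above the mean of all tested compounds plus 3 SD, cut at about 43% in these data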;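 also: receptor stimulated by 5-CT agonist at 100 nM near EC80; beta-lactamase reporter measured by ratiometric fluorescence of a cleavable substrate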
# Target sequence (P08908 whole entry, looked up): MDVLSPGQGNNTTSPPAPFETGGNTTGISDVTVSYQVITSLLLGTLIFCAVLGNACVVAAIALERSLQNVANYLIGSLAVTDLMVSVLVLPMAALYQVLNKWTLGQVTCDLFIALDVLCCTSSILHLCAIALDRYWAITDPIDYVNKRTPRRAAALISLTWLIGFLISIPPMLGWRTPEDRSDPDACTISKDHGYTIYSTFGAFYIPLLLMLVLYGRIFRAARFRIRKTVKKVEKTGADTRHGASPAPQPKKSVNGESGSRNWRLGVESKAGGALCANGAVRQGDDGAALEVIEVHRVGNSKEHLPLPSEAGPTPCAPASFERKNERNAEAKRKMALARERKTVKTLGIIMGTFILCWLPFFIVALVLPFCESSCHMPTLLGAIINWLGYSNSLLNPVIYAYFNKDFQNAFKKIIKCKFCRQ
# HTR1E antagonist – 5-HT1E receptor antagonists, primary screen, cell-based, HTS; 5-hydroxytryptamine receptor 1E (Homo sapiens), P28566; CHO 5-HT1E Ga15 NFAT-bla reporter, FRET, antagonist; inhibition, % at 6 µM; hit rate 0.99% among 65,000;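 active = inhibition above a set limit, the mean inhibition across every tested compound plus 3 SD, cut at about 29% in these data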;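 also: signal is the 460 over 535 nm emission ratio of beta-lactamase substrate; 0% = agonist plus DMSO wells and 100% = wells without agonist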
# 5HT1a ag – human 5-HT1a receptor agonists, primary screen, cell-based, CHO, Ga15 NFAT-bla reporter. 5-hydroxytryptamine receptor 1A (Homo sapiens), P08908. CHO 5-HT1a Ga15 NFAT-bla reporter, FRET ratio; 0% basal, 100% maximal reference agonist. activation, % at 10 µM. hit rate 0.56% among 65,000. AID 567, 2006;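 active = activation above the screen-wide mean activation plus 3 SD, cut at about 19% in these data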;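 also: 0% = DMSO wells and 100% = 5-CT at EC100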
# HEK293 NFkB inh – inhibitors of PMA/ionomycin-induced NF-kB reporter, primary screen, antigen receptor NF-kB inhibitor project, cell-based, HEK-293 luciferase reporter, luminescence | AID 465, 2006 | HEK-293 NF-kB luciferase reporter | inhibition, % at 3 µM | hit rate 0.21% among 62,000;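 active = inhibition above the mean of all tested compounds plus 3 SD, cut at about 40% in these data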;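 also: 0% = stimulated DMSO wells and 100% = 10 µM reference inhibitor 5653914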
#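 System – HEK-293 cells with stable firefly luciferase reporter driven by four HIV NF-kB elements · Doses – one dose, 3 µM · Schedule – 1 h compound pre-incubation, 16 h PMA/ionomycin at 37 °C · Technique – luminescence from luciferase substrate reagent · Measure – percent inhibition normalized per plate to DMSO and reference-inhibitor controls · Replicates – tested once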
# 5HT1E ag – 5-HT1E receptor agonists, primary screen, cell-based, HTS; CHO 5-HT1E Ga15 NFAT-bla reporter, FRET; 0% DMSO wells, 100% control agonist wells; 5-hydroxytryptamine receptor 1E (Homo sapiens), P28566; activation, % at 6 µM; hit rate 0.69% among 65,000;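 active = activation above a set limit, the screen-wide mean activation plus 3 SD, cut at about 8.5% in these data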;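 also: 100% = positive control agonist at 1 µM giving full maximal response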
# * marks the source's active call; other numbers are inactive results; nt = not tested or not shown. The list is not random: actives were taken first. Their share in the collection is about 2.6%.
SMILES,5HT1a antag,HTR1E antagonist,5HT1a ag,HEK293 NFkB inh,5HT1E ag
COc1cccc(C(c2nnnn2Cc2ccccc2)N2CCN(C(=O)c3ccco3)CC2)c1OC (configuration not stated),6,-1,2,19,-1
O=C(NCC(=O)N(Cc1cccs1)C(C(=O)NC1CCCC1)c1ccncc1)c1ccco1 (configuration not stated),-4,-4,-6,9,1
CCn1c(SCC(=O)Nc2nccs2)nnc1-c1ccccc1,-5,4,-1,14,0
O=C(NCCN1CCN(c2ccccc2)CC1)c1cccc(Br)c1,32,7,2,-10,0
O=C(Cn1cc2c(n1)CCCCC2)NCc1ccccn1,2,10,0,-5,-1
O=C(Nc1ccc2c(c1)OCO2)N1CCN(S(=O)(=O)c2ccc(Cl)cc2)CC1,8,20,-3,4,14*
CCn1c(SCC(=O)Nc2nccs2)nnc1-c1cc2cccc(OC)c2o1,-5,5,1,11,11*
COc1cccc(C(=O)Cn2c(=N)n(C)c3ccccc32)c1,47*,11,0,-62,1
NC/C(=N\O)c1ccc(Cl)cc1Cl,-15,1,-2,1,13*
CN(C)CCCNC(=O)C1CCNCC1,0,-10,-3,18,0
O=C(O)c1ccc2cccc(Cl)c2c1O,52*,1,-3,14,0
O=C(c1cccc2ccccc12)N1CCC(N2CCN(c3ccccc3)CC2)CC1,nt,6,2,nt,0
CCCCC(CC)Cn1c(N)c(C#N)c2nc3ccccc3nc21 (configuration not stated),-68,-14,46*,5,17*
COc1ccccc1N1CCN(C(=O)CSc2ncccc2-c2nc3ccccc3[nH]2)CC1,14,-2,5,31,22*
CCOC(=O)N1CCC2(CC1)C(C#N)=C(N)Oc1c2c(C)nn1-c1cccc(Cl)c1,2,-6,-5,11,0
Cc1cccc(-n2ncc(C#N)c2N)c1,-12,-6,0,17,0
COc1ccc(N2CCN(C(c3cccc(OC)c3OC)c3nnnn3C3CCCC3)CC2)cc1 (configuration not stated),44*,4,-1,14,0
CC(NC(=O)c1ccnc(C(C)(C)C)c1)c1ccccc1 (configuration not stated),5,4,-4,14,-1
CC1=C/C(=C/N(C)c2ccccc2)C(=O)S1,44*,15,-7,4,-1
CCN1CCN(C(c2cc(OC)ccc2OC)c2nnnn2Cc2ccccc2)CC1 (configuration not stated),2,8,-2,4,0
Cc1ccc(C)c(NC(=O)c2ccc3c(c2)N(Cc2ccc(F)cc2)C(=O)CS3=O)c1 (configuration not stated),4,4,47*,3,0
O=C(CSc1ncccc1-c1nc2ccccc2[nH]1)N1CCN(c2ccccc2F)CC1,18,6,3,23,8.7*
O=C(O)CCCC(=O)Nc1nc(-c2ccc(F)cc2)cs1,-4,-4,-1,-5,1
CCCCOc1ccc(-c2nnn(CC(=O)Nc3ncc(CC(=O)OCC)s3)n2)cc1,-5,-11,0,2,0
CSc1ccc(Cl)c(C(=O)NCc2ccco2)c1,6,32*,-4,14,-1
SMILES,5HT1a antag,HTR1E antagonist,5HT1a ag,HEK293 NFkB inh,5HT1E ag
COc1ccc(S(=O)(=O)Nc2cc(Cl)ccc2OC)cc1,19,30*,-2,28,0
Cc1c(C)[n+](=O)c2c(n1[O-])CCC2,nt,-1,1,nt,0
COc1ccc(N2CCN(C(c3ccccc3OC)c3nnnn3C3CCCC3)CC2)cc1 (configuration not stated),29,-1,-5,22,0
O=c1nc(-c2ccccc2)c2ccccc2[nH]1,-2,-7,-1,22,0
COC(=O)CCSCc1cn2cc(Cl)ccc2n1,-5,-1,-5,13,-1
COc1ccc(OC)c(CN2CCN(c3ccccc3OC)CC2)c1,53*,7,-2,-3,5
CCOC(=O)c1cc2oc(C(c3nnnn3C3CCCCC3)N3CCOCC3)cc2[nH]1 (configuration not stated),16,-12,1,23,0
COc1cc(NS(=O)(=O)c2ccc(C)cc2)c2ncccc2c1,67*,67*,0,4,2
CCOC(=O)CC(/C(C)=N\O)c1ccccc1 (configuration not stated),17,7,-2,22,40*
O=C(c1ccccc1)N1CCN(CC2CC=CCC2)CC1 (configuration not stated),-10,2,0,11,9.2*
CC(=O)NC(CCS(C)(=O)=O)C(=O)Nc1cc(Cl)ccc1Cl (configuration not stated),9,-5,120*,12,0
O=C(NC1CCCC1)C(c1cccs1)N(CC1CCCO1)C(=O)Cc1cccs1 (configuration not stated),44*,3,0,6,0
CCOCCCNC(=O)C(C)NS(=O)(=O)c1ccc(C)cc1 (configuration not stated),-5,1,-2,2,-1
COc1ccc(Cl)cc1NS(=O)(=O)c1ccc(S(=O)(=O)N2CCCC2)cc1,10,6,-2,5,0
CCN(CC)CCCN1C(=O)c2oc3ccccc3c(=O)c2C1c1cc(OC)ccc1OC (configuration not stated),-18,3,-1,27,0
Cc1ccc(-n2c(SCc3cn4ccsc4n3)nc3ccccc3c2=O)cc1,17,43*,3,16,0
CC(C)OCCCNC(=O)c1cc2c(=O)n(C)c3ccccc3c2n1C,-2,4,0,-3,1
Cc1ccccc1NC(=O)Cc1nc(CSc2nnc(C3CCCCC3)n2N)cs1,-6,1,0,14,0
CC(C)Cc1nnc(NC(=O)CSc2ncn[nH]2)s1,-8,2,112*,8,6
Cc1nnc(NCc2ccncc2)c2ccccc12,5,-5,88*,23,1
Cn1c(C(=O)NCCCN2CCN(c3ccccc3F)CC2)cc2c(=O)n(C)c3ccccc3c21,73*,-17,17,15,18*
COc1ccc(-c2noc(CSc3nc4ccccc4c(=O)n3-c3ccccc3)n2)cc1OC,-6,8,5,12,1
CCCCc1nc(SCC(=O)Nc2ccc(S(N)(=O)=O)cc2)n[nH]1,-5,0,-1,9,14*
